The source of these data is ChEMBL document CHEMBL4184268, “Design, synthesis, and biological evaluation of inhibitors of the NADPH oxidase, Nox4” (Bioorg Med Chem, 2018).

The source made the active and inactive calls. The calls are words filed in the database; no cut-off is given here.

Data set [1] in a line: Effect on hydrogen peroxide radical scavenging activity up to 100 uM measured after 5 mins by Amplex Red assay. Type of data set: functional. The method, boiled down:
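Cell-free H2O2 consumption. Exogenous H2O2 incubated 5 min with compound (1–100 μM) in reaction buffer. Amplex Red/horseradish peroxidase then added for 30 min at room temperature in the dark. Resorufin read at ex 530/em 590 nm. DMSO solvent control. Means ± SEM of 3 independent experiments, one-way ANOVA with Dunnett's test.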

Data set [2] is described as follows: Cytotoxicity against HASMCs assessed as cell viability at 100 uM after 24 hrs by calcein/AM/ethidium homodimer-1 staining based fluorescence microscopic analysis relative to control. Particulars: human, HASMC cells; read-out: Activity. The method, boiled down: (§1)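 HASMs (before passage 10) grown to 80% confluence, then serum-reduced (0.1% FBS) for 24 h. Cells were pretreated with compound for 30 min, then given TGF-β (2 ng/ml) for 24 h. Stained with calcein/AM (2 μM) and ethidium homodimer-1 (4 μM) for 10 min at room temperature, read by fluorescence microscopy. Controls: untreated cells as negative, 70% ethanol for 30 min as positive.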

A further data set concerns the target T1, NADPH oxidase 4 (Homo sapiens, UniProt Q9NPH5).
T1 sequence (Q9NPH5 whole entry): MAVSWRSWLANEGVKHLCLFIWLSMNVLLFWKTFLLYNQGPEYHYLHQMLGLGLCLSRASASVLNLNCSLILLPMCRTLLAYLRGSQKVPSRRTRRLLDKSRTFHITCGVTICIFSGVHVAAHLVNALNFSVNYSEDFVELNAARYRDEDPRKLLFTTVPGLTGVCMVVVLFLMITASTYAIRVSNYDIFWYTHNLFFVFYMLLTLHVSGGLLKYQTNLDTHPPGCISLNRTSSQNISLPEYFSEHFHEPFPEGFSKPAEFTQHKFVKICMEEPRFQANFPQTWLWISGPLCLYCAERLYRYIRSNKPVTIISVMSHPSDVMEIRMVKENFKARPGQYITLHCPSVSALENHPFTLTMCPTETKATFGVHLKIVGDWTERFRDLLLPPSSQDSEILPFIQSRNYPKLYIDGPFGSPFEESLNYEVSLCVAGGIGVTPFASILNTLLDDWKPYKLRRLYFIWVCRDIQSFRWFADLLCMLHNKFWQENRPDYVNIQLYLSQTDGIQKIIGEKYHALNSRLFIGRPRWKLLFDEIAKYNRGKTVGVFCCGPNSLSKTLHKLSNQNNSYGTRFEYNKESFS
Kind of data set: Inhibition of Nox4 in HASMCs assessed as reduction in TGFbeta-induced increase in smooth muscle alpha actin level pretreated for 30 mins followed by TGFbeta stimulation after 24 hrs by Western blot analysis. The method, boiled down: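 HASMs (<passage 10) at 80% confluence, serum-reduced (0.1% FBS) 24 h, pretreated 30 min with compound (1–100 μM), then TGF-β 2 ng/ml for 24 h. Lysates blotted for α-SMA normalized to β-tubulin, ECL detection. TGF-β alone set as 100%. IC50 by non-linear regression, means ± SEM from 3–4 independent experiments.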

A further data set deals with HASMC. Briefly: Effect on TGFbeta-induced Nox4 mRNA expression in HASMCs at 1 to 100 uM pretreated for 30 mins followed by TGFbeta addition measured after 24 hrs by qPCR analysis. Type of data set: functional, cell-based. Particulars: Homo sapiens.
A short description of data set [3]: Effect on hypoxanthine/xanthine oxidase-induced superoxide radical scavenging activity up to 100 uM incubated for 1 min measured for 15 mins by cytochrome C assay. Type of data set: functional. The method, boiled down:
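Superoxide from hypoxanthine (100 μM)/xanthine oxidase in PBS with catalase (200 U/mL), compound 1–100 μM, detected by cytochrome C (46 μM) reduction at 550 nm. After 1 min stabilization, read kinetically 1/min for 15 min. Linear slope gave % scavenging. SOD (575 U/mL) as positive control. Means ± SEM of 4 experiments, ANOVA/Dunnett.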

Data set [4] can be described thus: Cytotoxicity against HASMCs assessed as cell viability at 10 uM after 24 hrs by calcein/AM/ethidium homodimer-1 staining based fluorescence microscopic analysis relative to control. Particulars: human, HASMC cells; read-out: Activity. Summed up:
as §1

Turning to `O=C1N(c2ccc(C(F)(F)F)cc2)CCCN1S(=O)(=O)c1ccc(F)cc1`, the outcome (in data set [1]; in the data set on HASMC; in data set [3]) was inactive. Besides, the viability at 24 h, 100 µM in data set [2] is 100%. The IC50 (in general, the midpoint of a concentration-inhibition curve) at NADPH oxidase 4 was found to be 3.7 µM.
On to `COc1ccc(S(=O)(=O)N2CCCN(c3ccc(C(F)(F)F)cc3)C2=O)cc1`, for which the outcome (in data set [1]; with HASMC; in data set [3]) was inactive. In addition, the viability at 24 h, 100 µM in data set [2] is 92%. For the same compound, the half-inhibitory concentration (IC50) at NADPH oxidase 4 is 27 µM.
As for `COc1ccc(S(=O)(=O)N2CCN(c3ccc(C(F)(F)F)cc3)C2=O)cc1`, the result (in data set [1]; in the data set on HASMC; in data set [3]) was inactive. Also, the IC50 at NADPH oxidase 4 was 0.5 µM. The viability at 24 h, 10 µM in data set [4] was 97%.
